IC50 data for 20 compounds are collected here from ChEMBL document CHEMBL3425411, “Synthesis of β-Carboline-Based N-Heterocyclic Carbenes and Their Antiproliferative and Antimetastatic Activities against Human Breast Cancer Cells” (J Med Chem, 2015).

Assay type in all cases: functional, cell-based
For one test, the system named is MCF7. The experiment in a line: Cytotoxicity against human MCF7 cells assessed as growth inhibition after 24 to 72 hrs by MTT assay. In outline: (§1)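 About 5000 cells/well were grown 24 h in RPMI-1640 with 10% FBS, then given fresh medium with compound at various concentrations (from 10 mM DMSO stocks) for 24, 48 and 72 h. MTT (5 mg/mL stock) was added for 2 h and formazan dissolved in DMSO. Absorbance was read at 595 nm and expressed as percent proliferation versus DMSO control.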
Background: Tetrazolium dyes change colour on reduction, which living cells bring about.

Test [1] can be described thus: Cytotoxicity against human H1299 cells assessed as growth inhibition after 24 to 72 hrs by MTT assay. Particulars: NCI-H1299. In outline:
as §1

Another test relates to MDA-MB-468. The experiment in a line: Cytotoxicity against human MDA-MB-468 cells assessed as growth inhibition after 24 to 72 hrs by MTT assay. In outline: as §1
For a further test, the system named is MDA-MB-231. The test can be described thus: Cytotoxicity against human MDA-MB-231 cells assessed as growth inhibition after 24 to 72 hrs by MTT assay. In short, it runs like this:
as §1

Broadly, the IC50 is the midpoint of a concentration-inhibition curve. On to `COC(=O)c1cc2c3ccccc3[nH]c2c2cn(Cc3ccc(F)cc3)c[n+]12`, for which the IC50 with MCF7 is more than 30 µM; in test [1], more than 30 µM; in the test with MDA-MB-468, more than 30 µM; in the test with MDA-MB-231 it was 12.8 µM.

Turning to `COC(=O)c1cc2c3ccccc3n(Cc3cc(OC)c(OC)c(OC)c3)c2c2cn(-c3ccc(Cl)cc3)c[n+]12`, the IC50 (with MCF7; in test [1]; in the test on MDA-MB-468; with MDA-MB-231) was more than 30 µM in each case.

Regarding `COC(=O)c1cc2c3ccccc3[nH]c2c2cn(-c3ccc(OC)c(OC)c3)c[n+]12`, the IC50 in the test with MCF7 is more than 30 µM; in test [1], 16.4 µM; in the test with MDA-MB-468, 11.5 µM; with MDA-MB-231 it was 29.9 µM.

In the case of `CCN(CC)CCn1cc2c3[nH]c4ccccc4c3cc(C(=O)OC)[n+]2c1`, the IC50 (in the test with MCF7; in test [1]; in the test with MDA-MB-468; with MDA-MB-231) was more than 30 µM throughout.

With `COC(=O)c1cc2c3ccccc3[nH]c2c2cn(-c3ccccc3Br)c[n+]12`, the IC50 is more than 30 µM with MCF7, more than 30 µM in test [1], 11 µM in the test with MDA-MB-468 and 20.7 µM in the test on MDA-MB-231.

For the compound `COC(=O)c1cc2c3ccccc3[nH]c2c2cn(-c3ccccc3I)c[n+]12`, the IC50 in the test with MCF7 was determined as 5.96 µM; in test [1] it was 6.46 µM; in the test with MDA-MB-468, 8.02 µM; in the test with MDA-MB-231 it was 7.8 µM.

Turning to `COC(=O)c1cc2c3ccccc3[nH]c2c2cn(-c3ccc(Cl)cc3)c[n+]12`, the IC50 with MCF7 amounted to 25.7 µM; in test [1], 15.4 µM; with MDA-MB-468, 10.2 µM; in the test with MDA-MB-231, 9.38 µM.

In the case of `COC(=O)c1cc2c3ccccc3[nH]c2c2cn(-c3cccc(Br)c3)c[n+]12`, the IC50 was more than 30 µM in the test with MCF7, 26.9 µM in test [1], 15.1 µM in the test with MDA-MB-468 and 17.9 µM in the test with MDA-MB-231.

`COC(=O)c1cc2c3ccccc3[nH]c2c2cn(C34CC5CC(CC(C5)C3)C4)c[n+]12`: the IC50 (in the test with MCF7; in test [1]; with MDA-MB-468; in the test on MDA-MB-231) was more than 30 µM each time.

Turning to `COC(=O)c1cc2c3ccccc3[nH]c2c2cn(-c3ccc(F)cc3Br)c[n+]12`, the half-inhibitory concentration (IC50) is 13.3 µM with MCF7, 16.4 µM in test [1], 9.51 µM with MDA-MB-468 and 10.8 µM in the test with MDA-MB-231.

Regarding `COC(=O)c1cc2c3ccccc3[nH]c2c2cn(Cc3ccccc3)c[n+]12`, the IC50 is 6.26 µM in the test with MCF7, 23.7 µM in test [1], more than 9.27 µM in the test with MDA-MB-468 and 11.8 µM in the test with MDA-MB-231.

On to `COC(=O)c1cc2c3ccccc3[nH]c2c2cn(-c3ccc(Cl)cc3C)c[n+]12`, for which the IC50 with MCF7 was more than 30 µM; in test [1], more than 30 µM; in the test with MDA-MB-468, 20.2 µM; in the test on MDA-MB-231, 23.4 µM.

On to `COC(=O)c1cc2c3ccccc3[nH]c2c2cn(-c3cccc(C(F)(F)F)c3)c[n+]12`, for which the IC50 was more than 30 µM in the test with MCF7, 10.9 µM in test [1], 10.5 µM in the test with MDA-MB-468 and 14.6 µM in the test on MDA-MB-231.

In the case of `COC(=O)c1cc2c3ccccc3[nH]c2c2cn(C3CCCCC3)c[n+]12`, the IC50 with MCF7 was more than 30 µM; in test [1], more than 30 µM; in the test on MDA-MB-468, 18.2 µM; in the test on MDA-MB-231, more than 30 µM.

For `COC(=O)c1cc2c3ccccc3[nH]c2c2cn(CCc3ccccc3)c[n+]12`, the IC50 (in the test on MCF7; in test [1]; in the test on MDA-MB-468; in the test with MDA-MB-231) was more than 30 µM each time.

With `C=CCn1cc2c3[nH]c4ccccc4c3cc(C(=O)OC)[n+]2c1`, the IC50 in the test on MCF7 was more than 30 µM; in test [1], more than 30 µM; with MDA-MB-468, more than 30 µM; in the test on MDA-MB-231, 23 µM.

For `COC(=O)c1cc2c3ccccc3[nH]c2c2cn(-c3ccc(C)cc3Cl)c[n+]12`, the IC50 was more than 30 µM with MCF7, more than 30 µM in test [1], more than 30 µM with MDA-MB-468 and 14 µM in the test with MDA-MB-231.

`COC(=O)c1cc2c3ccccc3[nH]c2c2cn(C3CC3)c[n+]12`: the IC50 (with MCF7; in test [1]; in the test with MDA-MB-468; with MDA-MB-231) was more than 30 µM each time.

For `COC(=O)c1cc2c3ccccc3[nH]c2c2cn(Cc3ccc(C)cc3)c[n+]12`, the half-inhibitory concentration (IC50) in the test on MCF7 was more than 30 µM; in test [1], more than 30 µM; in the test with MDA-MB-468 it was more than 30 µM; in the test with MDA-MB-231, 11.2 µM.

Take `COC(=O)c1cc2c3ccccc3[nH]c2c2cn(-c3ccccc3)c[n+]12`: the IC50 in the test on MCF7 is more than 30 µM; in test [1], 8.87 µM; in the test with MDA-MB-468, 5.82 µM; in the test with MDA-MB-231, more than 30 µM.
